Reference: ChEMBL document CHEMBL1142018, “Discovery and SAR of new benzazepines as potent and selective 5-HT(2C) receptor agonists for the treatment of obesity” (Bioorg Med Chem Lett, 2005)

These compounds were tested against T1, 5-hydroxytryptamine receptor 2C (Homo sapiens) (UniProt P28335) (assay: Percentage maximum response relative to serotonin towards 5-hydroxytryptamine 2C receptor in HEK293 cells). Conditions: not given; call rule not given here.
T1 sequence (whole entry): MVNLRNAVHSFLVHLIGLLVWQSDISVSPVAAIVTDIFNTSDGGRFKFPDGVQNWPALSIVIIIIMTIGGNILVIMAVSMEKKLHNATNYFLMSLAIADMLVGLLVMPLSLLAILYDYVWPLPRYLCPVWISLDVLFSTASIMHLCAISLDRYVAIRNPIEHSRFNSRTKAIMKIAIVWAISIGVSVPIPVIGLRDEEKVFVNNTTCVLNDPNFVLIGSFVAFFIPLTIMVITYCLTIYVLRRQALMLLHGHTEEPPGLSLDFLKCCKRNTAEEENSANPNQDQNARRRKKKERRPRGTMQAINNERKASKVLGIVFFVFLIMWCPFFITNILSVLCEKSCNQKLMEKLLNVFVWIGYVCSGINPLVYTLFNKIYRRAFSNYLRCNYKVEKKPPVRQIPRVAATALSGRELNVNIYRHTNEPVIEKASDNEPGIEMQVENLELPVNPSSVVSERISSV
Type: functional, cell-based
How it was run: (§1)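 Functional agonism at human 5-HT2A, 5-HT2B or 5-HT2C receptors (the 2C as the INI isoform). Receptors were transiently transfected into HEK-293 cells, and the read-out was [³H]phosphoinositol turnover.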

| Structure (SMILES) | Maximum response |
| --- | --- |
| C[C@H]1CNCCc2ccc(Cl)c(Cl)c21 | 85% |
| C[C@H]1CNCCc2ccc(Cl)cc21 | 100% |
| C[C@@H]1CNCCc2ccc(Cl)c(Cl)c21 | 90% |
| C[C@@H]1CNCCc2ccc(Cl)cc21 | 100% |
| Clc1ccc2c(c1)CCNCC2 | 85% |

Each compound was assayed against T2, 5-hydroxytryptamine receptor 2A (Homo sapiens, UniProt P28223) (assay: Percentage maximum response relative to serotonin towards 5-hydroxytryptamine 2A receptor in HEK293 cells). Conditions: not given.
Type: functional, cell-based
How it was run: as §1

T2 sequence (P28223 whole entry): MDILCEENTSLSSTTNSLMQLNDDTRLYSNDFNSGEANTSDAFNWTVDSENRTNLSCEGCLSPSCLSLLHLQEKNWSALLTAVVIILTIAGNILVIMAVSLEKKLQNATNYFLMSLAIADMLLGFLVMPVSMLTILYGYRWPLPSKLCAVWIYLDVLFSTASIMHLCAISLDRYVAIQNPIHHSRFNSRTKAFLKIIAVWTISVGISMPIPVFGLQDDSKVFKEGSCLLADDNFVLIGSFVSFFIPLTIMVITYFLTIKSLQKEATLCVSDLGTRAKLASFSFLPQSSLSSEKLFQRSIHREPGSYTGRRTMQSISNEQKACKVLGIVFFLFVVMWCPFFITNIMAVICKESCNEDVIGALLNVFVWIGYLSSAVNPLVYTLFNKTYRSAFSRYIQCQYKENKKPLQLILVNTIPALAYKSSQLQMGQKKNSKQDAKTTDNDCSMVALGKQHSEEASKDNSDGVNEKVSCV

| Structure (SMILES) | Maximum response |
| --- | --- |
| C[C@H]1CNCCc2ccc(Cl)c(Cl)c21 | 100% |
| C[C@H]1CNCCc2ccc(Cl)cc21 | 70% |
| C[C@@H]1CNCCc2ccc(Cl)c(Cl)c21 | 35% |
| C[C@@H]1CNCCc2ccc(Cl)cc21 | 70% |
| Clc1ccc2c(c1)CCNCC2 | 100% |

These compounds were tested against T3, 5-hydroxytryptamine receptor 2B (Homo sapiens, UniProt P41595) (assay: Percentage maximum response relative to serotonin towards 5-hydroxytryptamine 2B receptor in HEK293 cells). Conditions: not given.
Type: functional, cell-based
How it was run: as §1

T3 sequence (P41595 whole entry): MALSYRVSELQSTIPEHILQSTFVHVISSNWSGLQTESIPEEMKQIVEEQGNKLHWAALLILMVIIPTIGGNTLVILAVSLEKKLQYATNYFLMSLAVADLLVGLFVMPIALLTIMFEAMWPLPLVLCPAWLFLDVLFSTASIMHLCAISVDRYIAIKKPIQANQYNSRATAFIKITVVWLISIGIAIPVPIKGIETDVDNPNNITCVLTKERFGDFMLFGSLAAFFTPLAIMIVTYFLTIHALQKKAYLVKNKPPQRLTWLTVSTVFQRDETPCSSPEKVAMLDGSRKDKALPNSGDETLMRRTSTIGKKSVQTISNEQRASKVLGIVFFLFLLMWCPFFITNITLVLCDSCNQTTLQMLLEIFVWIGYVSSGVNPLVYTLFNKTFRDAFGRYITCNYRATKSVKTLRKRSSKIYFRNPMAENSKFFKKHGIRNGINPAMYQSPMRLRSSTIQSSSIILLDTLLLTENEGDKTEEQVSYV

| Structure (SMILES) | Maximum response |
| --- | --- |
| C[C@H]1CNCCc2ccc(Cl)cc21 | 100% |
| C[C@@H]1CNCCc2ccc(Cl)cc21 | 100% |
| Clc1ccc2c(c1)CCNCC2 | 100% |

What follows are compounds tested against T3, 5-hydroxytryptamine receptor 2B (assay: Percentage maximum response relative to serotonin towards 5-hydroxytryptamine 2B receptor at 10 uM concentration in HEK293 cells). Conditions: not given.
Type: functional, cell-based

| Structure (SMILES) | Maximum response |
| --- | --- |
| C[C@@H]1CNCCc2ccc(Cl)c(Cl)c21 | 25% |

These compounds were tested on Rattus norvegicus (assay: Effect on food intake after 6 hr of injection of compound by oral gavage and compared to vehicle control rats (n = 8); decreased food intake by range 10-40 mg/kg). Conditions: not given.
Type: functional

| Structure (SMILES) | ED50 |
| --- | --- |
| COc1cc2c(cc1I)C(C)CNCC2 (configuration not stated) | 40 mg/kg |

Same assay, conditions: Rattus norvegicus, po, 6 h; read-out: ED50

| Structure (SMILES) | ED50 |
| --- | --- |
| CC1CNCCc2cc(Cl)c(Cl)cc21 (configuration not stated) | 40 mg/kg |
| COc1cc2c(cc1Cl)C(C)CNCC2 (configuration not stated) | 40 mg/kg |
| CC1CNCCc2ccc(Cl)c(Cl)c21 (configuration not stated) | 40 mg/kg |
| CC1CNCCc2ccc(Cl)c(F)c21 (configuration not stated) | 40 mg/kg |
| CC1CNCCc2ccc(Cl)cc21 (configuration not stated) | 40 mg/kg |
| COc1cc2c(cc1Br)C(C)CNCC2 (configuration not stated) | 40 mg/kg |
| CC1CNCCc2cc(F)c(Cl)cc21 (configuration not stated) | 40 mg/kg |
| CC1CNCCc2ccc(C(F)(F)F)cc21 (configuration not stated) | 40 mg/kg |

These compounds were tested against T4, 5-hydroxytryptamine receptor 2C (Homo sapiens, UniProt P28335) (assay: Effective concentration towards 5-hydroxytryptamine 2C receptors transfected in HEK293 cells was determined by measuring [3H]phosphoinositol release). Conditions: not given.
T4 sequence (P28335 whole entry): T1 sequence (whole entry)
Type: functional, cell-based
How it was run: as §1

| Structure (SMILES) | EC50 |
| --- | --- |
| CC1CNCCc2cc(O)c(Br)cc21 (configuration not stated) | 3 nM |
| CC1CNCCc2c(Cl)cc(Cl)cc21 (configuration not stated) | 20 nM |
| COc1cc2c(cc1Br)C(C(C)C)CNCC2 (configuration not stated) | 160 nM |
| COc1cc2c(cc1Br)[C@@H](C)CNCC2 | 3 nM |
| CC1CNCCc2cc(Cl)c(Cl)cc21 (configuration not stated) | 4 nM |
| CC1CNCCc2cc(OCc3ccccc3)c(Br)cc21 (configuration not stated) | 56 nM |
| COc1cc2c(cc1Cl)C(C)CNCC2 (configuration not stated) | 11 nM |
| COc1cc2c(cc1C(F)(F)F)C(C)CNCC2 (configuration not stated) | 4 nM |
| CC1CNCCc2c(Cl)cccc21 (configuration not stated) | 860 nM |
| COc1cc2c(cc1I)C(C)CNCC2 (configuration not stated) | 2 nM |
| CC1CNCCc2ccc(Cl)c(Cl)c21 (configuration not stated) | 6 nM |
| CC1CNCCc2ccc(Cl)c(F)c21 (configuration not stated) | 22 nM |
| C[C@H]1CNCCc2ccc(Cl)c(Cl)c21 | 230 nM |
| COc1ccc2c(c1)CCNCC2C (configuration not stated) | 2000 nM |
| COc1cc2c(cc1Br)[C@H](C)CNCC2 | 5 nM |
| CC(C)Oc1cc2c(cc1Br)C(C)CNCC2 (configuration not stated) | 68 nM |
| COc1cc2c(cc1Br)C(C)CNCC2 (configuration not stated) | 5 nM |
| COc1cc2c(cc1Br)CCNCC2 | 8 nM |
| CC1CNCCc2ccccc21 (configuration not stated) | 340 nM |
| CC1CNCCc2cccc(Cl)c21 (configuration not stated) | 930 nM |
| CC1CNCCc2ccc(Br)cc21 (configuration not stated) | 12 nM |
| C[C@@H]1CNCCc2ccc(Cl)c(Cl)c21 | 3 nM |
| CC1CNCCc2cc(F)c(Cl)cc21 (configuration not stated) | 7 nM |
| CC1CNCCc2cc(Cl)ccc21 (configuration not stated) | 35 nM |
| Clc1ccc2c(c1)CCNCC2 | 12 nM |
| CC1CNCCc2ccc(F)cc21 (configuration not stated) | 410 nM |
| CCC1CNCCc2cc(OC)c(Br)cc21 (configuration not stated) | 11 nM |
| CCOc1cc2c(cc1Br)C(C)CNCC2 (configuration not stated) | 28 nM |
| CC1CNCCc2ccc(C(F)(F)F)cc21 (configuration not stated) | 7 nM |
| COc1ccc2c(c1)C(C)CNCC2 (configuration not stated) | 420 nM |

What follows are compounds tested against T2, 5-hydroxytryptamine receptor 2A (assay: Effective concentration towards 5-hydroxytryptamine 2A receptors transfected in HEK293 cells was determined by measuring [3H]phosphoinositol release). Conditions: hek293.
Type: functional, cell-based
How it was run: as §1

| Structure (SMILES) | EC50 |
| --- | --- |
| COc1cc2c(cc1Br)C(C(C)C)CNCC2 (configuration not stated) | Not Active |

Same assay, conditions: read-out: EC50

| Structure (SMILES) | EC50 |
| --- | --- |
| CC1CNCCc2cc(O)c(Br)cc21 (configuration not stated) | 63 nM |
| CC1CNCCc2c(Cl)cc(Cl)cc21 (configuration not stated) | 170 nM |
| COc1cc2c(cc1Br)[C@@H](C)CNCC2 | 80 nM |
| CC1CNCCc2cc(Cl)c(Cl)cc21 (configuration not stated) | 16 nM |
| CC1CNCCc2cc(OCc3ccccc3)c(Br)cc21 (configuration not stated) | 22 nM |
| COc1cc2c(cc1Cl)C(C)CNCC2 (configuration not stated) | 80 nM |
| COc1cc2c(cc1C(F)(F)F)C(C)CNCC2 (configuration not stated) | 42 nM |
| CC1CNCCc2c(Cl)cccc21 (configuration not stated) | > 5000 nM |
| COc1cc2c(cc1I)C(C)CNCC2 (configuration not stated) | 61 nM |
| CC1CNCCc2ccc(Cl)c(Cl)c21 (configuration not stated) | 220 nM |
| CC1CNCCc2ccc(Cl)c(F)c21 (configuration not stated) | 840 nM |
| C[C@H]1CNCCc2ccc(Cl)c(Cl)c21 | 2400 nM |
| COc1ccc2c(c1)CCNCC2C (configuration not stated) | > 10000 nM |
| COc1cc2c(cc1Br)[C@H](C)CNCC2 | 30 nM |
| CC(C)Oc1cc2c(cc1Br)C(C)CNCC2 (configuration not stated) | 97 nM |
| COc1cc2c(cc1Br)C(C)CNCC2 (configuration not stated) | 80 nM |
| COc1cc2c(cc1Br)CCNCC2 | 100 nM |
| CC1CNCCc2ccccc21 (configuration not stated) | 1600 nM |
| CC1CNCCc2cccc(Cl)c21 (configuration not stated) | > 5000 nM |
| CC1CNCCc2ccc(Br)cc21 (configuration not stated) | 510 nM |
| C[C@@H]1CNCCc2ccc(Cl)c(Cl)c21 | 135 nM |
| CC1CNCCc2cc(F)c(Cl)cc21 (configuration not stated) | 72 nM |
| CC1CNCCc2cc(Cl)ccc21 (configuration not stated) | 150 nM |
| Clc1ccc2c(c1)CCNCC2 | 90 nM |
| CC1CNCCc2ccc(F)cc21 (configuration not stated) | 1600 nM |
| CCC1CNCCc2cc(OC)c(Br)cc21 (configuration not stated) | 100 nM |
| CCOc1cc2c(cc1Br)C(C)CNCC2 (configuration not stated) | 110 nM |
| CC1CNCCc2ccc(C(F)(F)F)cc21 (configuration not stated) | 100 nM |
| COc1ccc2c(c1)C(C)CNCC2 (configuration not stated) | 940 nM |

Each compound was assayed against T3, 5-hydroxytryptamine receptor 2B (assay: Effective concentration towards 5-hydroxytryptamine 2B receptors transfected in HEK293 cells was determined by measuring [3H]phosphoinositol release). Conditions: hek293.
Type: functional, cell-based
How it was run: as §1

| Structure (SMILES) | EC50 |
| --- | --- |
| COc1ccc2c(c1)CCNCC2C (configuration not stated) | Not Active |

Same assay, conditions: read-out: EC50

| Structure (SMILES) | EC50 |
| --- | --- |
| CC1CNCCc2cc(O)c(Br)cc21 (configuration not stated) | 190 nM |
| CC1CNCCc2c(Cl)cc(Cl)cc21 (configuration not stated) | 840 nM |
| COc1cc2c(cc1Br)C(C(C)C)CNCC2 (configuration not stated) | 1000 nM |
| COc1cc2c(cc1Br)[C@@H](C)CNCC2 | 220 nM |
| CC1CNCCc2cc(Cl)c(Cl)cc21 (configuration not stated) | 78 nM |
| CC1CNCCc2cc(OCc3ccccc3)c(Br)cc21 (configuration not stated) | > 10000 nM |
| COc1cc2c(cc1Cl)C(C)CNCC2 (configuration not stated) | 140 nM |
| COc1cc2c(cc1C(F)(F)F)C(C)CNCC2 (configuration not stated) | 130 nM |
| CC1CNCCc2c(Cl)cccc21 (configuration not stated) | > 5000 nM |
| COc1cc2c(cc1I)C(C)CNCC2 (configuration not stated) | 64 nM |
| CC1CNCCc2ccc(Cl)c(Cl)c21 (configuration not stated) | 1800 nM |
| CC1CNCCc2ccc(Cl)c(F)c21 (configuration not stated) | > 10000 nM |
| C[C@H]1CNCCc2ccc(Cl)c(Cl)c21 | > 10000 nM |
| COc1cc2c(cc1Br)[C@H](C)CNCC2 | 30 nM |
| CC(C)Oc1cc2c(cc1Br)C(C)CNCC2 (configuration not stated) | 230 nM |
| COc1cc2c(cc1Br)C(C)CNCC2 (configuration not stated) | 100 nM |
| COc1cc2c(cc1Br)CCNCC2 | 400 nM |
| CC1CNCCc2ccccc21 (configuration not stated) | > 5000 nM |
| CC1CNCCc2cccc(Cl)c21 (configuration not stated) | > 5000 nM |
| CC1CNCCc2ccc(Br)cc21 (configuration not stated) | 1500 nM |
| CC1CNCCc2cc(F)c(Cl)cc21 (configuration not stated) | 360 nM |
| CC1CNCCc2cc(Cl)ccc21 (configuration not stated) | 530 nM |
| Clc1ccc2c(c1)CCNCC2 | 1000 nM |
| CC1CNCCc2ccc(F)cc21 (configuration not stated) | > 10000 nM |
| CCC1CNCCc2cc(OC)c(Br)cc21 (configuration not stated) | 40 nM |
| CCOc1cc2c(cc1Br)C(C)CNCC2 (configuration not stated) | 180 nM |
| CC1CNCCc2ccc(C(F)(F)F)cc21 (configuration not stated) | 380 nM |
| COc1ccc2c(c1)C(C)CNCC2 (configuration not stated) | 780 nM |
